Assay results published in ChEMBL document CHEMBL2346559, “Optimization of benzoxazole-based inhibitors of Cryptosporidium parvum inosine 5'-monophosphate dehydrogenase” (J Med Chem, 2013).

Experiments:
[1] = biological target: T1, Inosine-5'-monophosphate dehydrogenase (Cryptosporidium parvum, UniProt Q8T6T2); assay: Inhibition of Cryptosporidium parvum N-terminal His6-tagged IMPDH-mediated NADH production expressed in Escherichia coli BL21(DE3) preincubated for 5 mins prior to substrate addition by fluorescence assay
T1 sequence (Q8T6T2 whole entry): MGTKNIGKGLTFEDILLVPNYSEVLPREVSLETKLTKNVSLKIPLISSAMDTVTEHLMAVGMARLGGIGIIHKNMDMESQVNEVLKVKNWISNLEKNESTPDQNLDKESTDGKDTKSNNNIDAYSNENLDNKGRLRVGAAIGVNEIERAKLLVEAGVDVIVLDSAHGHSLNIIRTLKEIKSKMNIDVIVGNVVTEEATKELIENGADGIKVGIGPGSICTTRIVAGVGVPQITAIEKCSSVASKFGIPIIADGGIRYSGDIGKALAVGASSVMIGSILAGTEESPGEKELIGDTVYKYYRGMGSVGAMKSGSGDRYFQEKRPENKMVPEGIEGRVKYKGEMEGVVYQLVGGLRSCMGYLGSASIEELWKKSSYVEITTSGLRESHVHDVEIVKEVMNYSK

[2] = biological target: T1, Inosine-5'-monophosphate dehydrogenase; assay: Inhibition of Cryptosporidium parvum N-terminal His6-tagged IMPDH-mediated NADH production expressed in Escherichia coli BL21(DE3) preincubated for 5 mins prior to substrate addition by fluorescence assay in presence of BSA
Outline: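 Same CpIMPDH fluorescence assay (10 nM enzyme, 300 μM NAD, 150 μM IMP, pH 8.0 Tris buffer, 25 °C, 5 min inhibitor preincubation), run with 0.05% fatty-acid-free BSA added to gauge nonspecific protein binding. Quadruplicate points; IC50 averaged over three determinations.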

Toxoplasma gondii [3] = assay: Antiparasitic activity against wild-type Toxoplasma gondii expressing eukaryotic IMPDH; format: functional, organism-based
[4] = biological target: Inosine-5'-monophosphate dehydrogenase 2 (Homo sapiens, UniProt P12268); assay: Inhibition of human IMPDH2
Toxoplasma gondii [5] = assay: Selectivity ratio of EC50 for wild-type Toxoplasma gondii to EC50 for Toxoplasma gondii expressing Cryptosporidium parvum IMPDH; format: functional
Toxoplasma gondii [6] = assay: Antiparasitic activity against transgenic Toxoplasma gondii expressing Cryptosporidium parvum IMPDH; format: functional, organism-based
Outline: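 Engineered T. gondii strain that depends on CpIMPDH for guanine nucleotide synthesis, run alongside the wild-type RH strain, whose native eukaryotic IMPDH also gauges host-cell cytotoxicity. Antiparasitic EC50 is the average of three independent determinations unless otherwise stated, with some values from two determinations.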

Row | Compound | IC50 [1] [nM] | IC50 [2] [nM] | EC50 (Toxoplasma gondii [3]) [µM] | IC50 [4] [µM] | Ratio EC50 (Toxoplasma gondii [5]) | EC50 (Toxoplasma gondii [6]) [nM]
1 | CC(Oc1cccc2ccccc12)C(=O)Nc1ccc2oc(-c3ccncc3)nc2c1 (centres undefined) | 9 | 14 | 2.4 | > 5 | 34 | 200
2 | CC(Oc1ccc(Cl)cc1Cl)C(=O)Nc1ccc2oc(-c3ccccc3)nc2c1 (centres undefined) | > 5000 |  |  | > 5 |  | 
3 | CC(Oc1cccc(Cl)c1)C(=O)Nc1ccc2oc(-c3ccncc3)nc2c1 (centres undefined) | 20 | 32 | 1.1 | > 5 | 2 | 500
4 | CC(Oc1c(Cl)cccc1Cl)C(=O)Nc1ccc2oc(-c3ccncc3)nc2c1 (centres undefined) | > 5000 |  |  | > 5 |  | 
5 | CC(Oc1ccc(Cl)c2ccccc12)C(=O)Nc1ccc2oc(-c3cncs3)nc2c1 (centres undefined) | 28 | 70 | 5 | > 5 | 3 | 2000
6 | CC(C(=O)Nc1ccc2oc(-c3ccncc3)nc2c1)c1ccccc1 (centres undefined) | 120 | 130 | 5 | > 5 |  | 2500
7 | CC(C)(Oc1ccc(Cl)cc1)C(=O)Nc1ccc2oc(-c3ccncc3)nc2c1 | > 5000 |  |  | > 5 |  | 
8 | C[C@H](C(=O)Nc1ccc2oc(-c3ccncc3)nc2c1)c1ccccc1 | > 5000 |  |  | > 5 |  | 
9 | COc1cccc(O[C@@H](C)C(=O)Nc2ccc3oc(-c4ccncc4)nc3c2)c1OC | 50 | 60 | 21 | > 5 | 30 | 700
10 | CC(NC(=O)c1ccc2oc(-c3ccncc3)nc2c1)c1ccccc1 (centres undefined) | > 5000 |  |  | > 5 |  | 
11 | CC(Nc1cccc(Cl)c1Cl)C(=O)Nc1ccc2oc(-c3ccncc3)nc2c1 (racemic) | 2 |  |  | > 5 |  | 20
12 | CC(Oc1ccc(Cl)cc1Cl)C(=O)Nc1ccc2oc(-c3cccnc3)nc2c1 (centres undefined) | 150 | 600 |  | > 5 |  | 
13 | O=C(COc1ccc(Cl)cc1Cl)Nc1ccc2oc(-c3ccncc3)nc2c1 | > 5000 |  |  | > 5 |  | 
14 | CC(Oc1ccccc1)C(=O)Nc1ccc2nc(-c3ccncc3)[nH]c2c1 (centres undefined) | > 5000 |  | 9 | > 5 | 1 | 9000
15 | CC(Oc1ccccc1)c1cn(-c2ccc3oc(-c4cncs4)nc3c2)nn1 (centres undefined) | > 5000 |  |  | > 5 |  | 
16 | CC(C)C(Oc1cccc2ccccc12)C(=O)Nc1ccc2oc(-c3ccncc3)nc2c1 (centres undefined) | 24 | 57 |  | > 5 |  | 
17 | CC(Oc1ccc(Cl)cc1Cl)C(=O)Nc1ccc2oc(-c3ccccn3)nc2c1 (centres undefined) | 210 | 800 |  | > 5 |  | 
18 | CC(Oc1ccc(Cl)c2ccccc12)C(=O)Nc1ccc2oc(-c3ccncc3)nc2c1 (centres undefined) | 27 | 53 |  | > 5 |  | 
19 | CC(Cc1ccccc1)C(=O)Nc1ccc2oc(-c3ccncc3)nc2c1 (centres undefined) | > 5000 |  |  | > 5 |  | 
20 | C[C@H](Oc1cccc(Cl)c1Cl)C(=O)Nc1cccc(NC(=O)c2ccncc2)c1 | > 5000 |  |  | > 5 |  | 
21 | C[C@H](Oc1cccc(Cl)c1Cl)C(=O)Nc1ccc2nc(-c3cncs3)oc2c1 | 7 | 60 |  | > 5 |  | 
22 | C[C@H](Oc1cccc2ccccc12)C(=O)N(C)c1ccc2oc(-c3cncs3)nc2c1 | > 5000 |  |  | > 5 |  | 
23 | C[C@H](Oc1cccc(C(F)(F)F)c1Cl)C(=O)Nc1ccc2oc(-c3ccncc3)nc2c1 | 9 | 52 |  | > 5 |  | 800
24 | CC(Oc1ccc(Cl)cc1)C(=O)Nc1ccc2oc(-c3ccncc3)nc2c1 (centres undefined) | 105 | 118 |  | > 5 |  | 
25 | CC(Oc1cccc2ccccc12)C(=O)Nc1ccc2oc(-c3ncccn3)nc2c1 (centres undefined) | > 5000 |  |  | > 5 |  | 
26 | C[C@@H](Oc1cccc2ccccc12)C(=O)Nc1ccc2oc(-c3ccncc3)nc2c1 | 400 | 380 |  | > 5 |  | 
